Results collected from several papers.
Matrix: plasma

SMILES | host | route | dose | notes | Cmax
OC[C@H]1O[C@@H](c2cc(Cc3ccc(C4CC4)cc3)c(Cl)c3c2CCO3)[C@H](O)[C@@H](O)[C@@H]1O | human | oral | 0.3 mg | single dose, fasted | 4.5 ng/mL
COc1ccc(F)cc1C(=O)NCc1ccc(-c2nn([C@@H](C)C(F)(F)F)c(N)c2C(N)=O)cc1 | male human | oral | 200 mg | single dose | 4490 ng/mL
Cc1cc(-c2nccc3c2ccn3CC(=O)Nc2ccc(-c3cnccn3)cn2)ccn1 | human | oral | 7 mg | single dose | 57.4 nM
CC(C)n1c(C2CCNCC2)nc2c([N+](=O)[O-])c(Br)c(Br)cc21 | human | oral | 25 mg | patients | 8.77 ng/mL
C=CC(=O)NC1CCN(c2ncc3ncnc(Nc4ccc(Oc5ccc6c(c5)ncn6C)c(C)c4)c3n2)CC1 | male human | oral | 60 mg | single dose, healthy volunteers | 1160 nM
O=C(COc1ccc(Cl)cc1)NC12CC(c3nnc([C@H]4C[C@@H](OC(F)(F)F)C4)o3)(C1)C2 | human | oral | 260 mg | multiple doses, once daily, steady state, healthy volunteers | 18600 nM
COc1ccc(-c2c(Nc3ccccn3)[nH]c3c(C4=CCCCC4)c(-c4ccccc4)nn3c2=O)cc1 | human | oral | 100 mg once daily | multiple doses, patients | 3490 ng/mL
COc1ccc2c(c1)CN(C(=O)CCN1CCC(Cc3ccccc3)CC1)CC[S@@+]2[O-] | male human | intravenous | 0.01 mg/kg | healthy volunteers | 21.9 ng/mL
CC(=O)N(C)[C@H]1CCN(C(=O)c2cnc3c(c2)C[C@](C)(c2ccc(F)cc2)N3)C1 | male human | oral | 15 mg | multiple doses, once daily, steady state | 333 nM
